In brackets after ≈: the same amount, converted by molar mass.
Legend:
[1] = Saturation solubility of ERL batches in water; type: physicochemical
[2] = In vitro dissolution, USP apparatus II; type: physicochemical; details: within 5 min
Outline: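 USP II paddle dissolution at 37 ± 0.5°C and 75 rpm in 500 ml of 0.1 N HCl, FaSSIF or FeSSIF. Plain drug or liquisolid formulation was added at 50 mg drug-equivalent. Aliquots were taken at […], with the medium replaced each time. Samples were centrifuged at 10,000 rpm for 10 min and the supernatant was quantified by HPLC-DAD at 246 nm.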

[3] = system: ERL-resistant HCC827 cells; test: In vitro cytotoxicity, crystal violet; type: cell-based; details: 48 h
[4] = human; cited from earlier work
HCC 827/ERL cells = test: Annexin V-FITC apoptosis assay, flow cytometry; type: cell-based; details: HCC827/ERL cells, 48 h, VA 0.5 mM where present

C#Cc1cccc(Nc2ncnc3cc(OCCOC)c(OCCOC)cc23)c1 [ERL, Erlotinib]
solubility at 24 h [1]: 0.7 µg/mL (≈ 1.78 µM)
% drug dissolved ([2]; FaSSIF): 1.1%
% drug dissolved ([2]; FeSSIF): 13%
% cell killing ([3]; 25 μM (highest concentration)): < 15%
Absorbed after oral administration [4]: about 60%

CCCC(CCC)C(=O)O [VA, 2-propylpentanoic acid]
Cell killing ([3]; 0.5 mM): did not show significant cell killing
Apoptotic cells (HCC 827/ERL cells): poor apoptotic effect

From paper PMC12988600 (AAPS PharmSciTech, 2019)
